Bioassay records as filed in PubChem BioAssay.
MPTP inh – mitochondrial permeability transition pore inhibitors, primary screen, biochemical, isolated mouse mitochondria, absorbance. Ca2+ swelling absorbance, 30 min. inhibition, % at 10 µM. 360,000 compounds, 1.4% hits. AID 602449, 2012;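 active = inhibition of 50% or more, scaled per plate between neutral and stimulator controls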
proCasp7 act – procaspase-7 activators, primary screen, counter-screen for procaspase-3 activator project, biochemical, absorbance, HTS, human. Caspase-7 (Homo sapiens), P55210. recombinant procaspase-7, Ac-DEVD-pNA absorbance 405 nm; D23A/D198A/D206A triple mutant, cannot self-cleave; scale: DMSO 0, 5 µM enzyme 100. activation, % at 8.5 µM. 330,000 compounds, 0.093% hits. AID 463210, 2010;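 active = percent activation above the screen-wide mean plus 3 SD, cut at about 25% in these data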
Target sequence (P55210 whole entry D23A/D198A/D206A): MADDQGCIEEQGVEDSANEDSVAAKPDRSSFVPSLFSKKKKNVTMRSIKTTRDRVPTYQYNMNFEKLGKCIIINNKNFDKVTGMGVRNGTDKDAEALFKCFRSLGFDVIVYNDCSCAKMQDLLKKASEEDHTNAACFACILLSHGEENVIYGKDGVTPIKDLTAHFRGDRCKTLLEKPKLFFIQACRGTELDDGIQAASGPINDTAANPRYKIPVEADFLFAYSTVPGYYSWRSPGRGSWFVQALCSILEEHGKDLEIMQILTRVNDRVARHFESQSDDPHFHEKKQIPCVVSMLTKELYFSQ
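Assay system – Uncleavable procaspase-7 mutant enzyme · Quantity – 2 µM procaspase-7 mutant as dispensed · Times – 1 h preincubation, 2 h reaction · Dosing – single nominal 8.5 µM compound dose, 0.8% DMSO final · Buffer or medium – Zinc-free 50 mM HEPES buffer, pH 7.4, with NaCl and Triton X-100 · Detection – Epi-absorbance of released pNA at 405 nm, two timepoints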
aDG glyco up – activators of alpha-DG glycosylation, primary screen, uHTS, Pro5-aDG cells, AlphaScreen | alpha-DG glycosylation AlphaScreen (IIH6); 0% Pro5, 100% B10-LARGE cell signal | activation, % at 10 µM | 360,000 compounds, 0.22% hits | AID 624168, 2012;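 active = activation of at least 8% versus controls, or a plate z-score of at least 8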;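 also: Pro5 are CHO cells carrying HIG-tagged alpha-DG that lacks glycosylation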
proCasp3 act – activators of human procaspase-3 D3A mutant, primary screen, biochemical, absorbance, PC-3 D3A mutant, single concentration | Caspase-3 (Homo sapiens), P42574 | recombinant procaspase-3 D3A, Ac-DEVD-pNA absorbance 405 nm | activation, % at 8.5 µM | 330,000 compounds, 0.11% hits | AID 463141, 2010;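 active = activation above the mean of all tested compounds plus 3 SD, cut at about 21% in these data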
Target sequence (P42574 whole entry D9A/D28A/D175A): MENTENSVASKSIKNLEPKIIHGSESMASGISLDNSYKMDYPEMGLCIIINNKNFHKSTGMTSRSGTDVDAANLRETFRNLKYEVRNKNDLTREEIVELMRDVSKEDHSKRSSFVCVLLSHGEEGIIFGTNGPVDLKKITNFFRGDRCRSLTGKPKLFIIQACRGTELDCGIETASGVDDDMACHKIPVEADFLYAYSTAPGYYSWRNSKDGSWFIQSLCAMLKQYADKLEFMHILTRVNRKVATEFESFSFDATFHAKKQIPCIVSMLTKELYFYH
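Technique: 405 nm absorbance of p-nitroaniline, reads at 0 and 120 min; Test system: Procaspase-3 D3A mutant; Incubation: 1 h enzyme-compound preincubation, then 2 h substrate reaction, 25 °C; Repeats: singlicate, each compound tested once; Benchmarks: low control DMSO wells, high control DMSO plus 5 µM PC-3 D3A.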
GRIN3A LBD mod – binders of NR3A ligand-binding domain, primary screen, biophysical, differential scanning fluorimetry, uHTS; Glutamate receptor ionotropic, NMDA 3A (GRIN3A) ligand-binding domain; NR3A LBD differential scanning fluorimetry, Tm shift; 0% = protein alone, 100% = glycine-bound protein; Tm shift relative to glycine control, % at 25 µM; 340,000 compounds, 2.5% hits; AID 1259313, 2017;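 active = melting temperature shift of at least 10% of the positive control shift, at one fixed dose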
Of the large screens only hits and unclear results are named; the others gave an inactive call. Rows were chosen to be rich in hits. Some 3.7% of all compounds tested hit in one or more screens of this group.

O=S(=O)(NCC(c1ccccc1)N1CCC(O)CC1)c1ccc(Cl)cc1 (configuration not stated)	none
NS(=O)(=O)c1ccc(N/N=C/c2ccc(O)cc2O)c([N+](=O)[O-])c1	GRIN3A LBD mod 29.8
CCCCCC(=O)N=Nc1c(O)[nH]c2ccc([N+](=O)[O-])cc12	GRIN3A LBD mod 30
COc1c(Cl)cc(Cl)cc1C(=O)Nc1ccc(C(=O)O)cc1	none
Cn1c(=N)n(CC(=O)c2cccs2)c2ccccc21	none
CCn1cc(CN2CCC(C(=O)Nc3cccc(-c4cccc(F)c4)c3)CC2)cn1	none
COc1ccc(Cl)cc1C(=O)Nc1ccc(S(=O)(=O)N2CCCC2)cc1	GRIN3A LBD mod 19.6
c1ccc(Nc2nnc(-c3cccc4ccccc34)o2)cc1	GRIN3A LBD mod 15
C=CCN(CC=C)Cc1cc(=O)oc2ccccc12	none (no result: proCasp7 act, proCasp3 act, GRIN3A LBD mod)
CC(Sc1cccc[n+]1[O-])C(=O)Nc1cccc([N+](=O)[O-])c1 (configuration not stated)	none
O=C(COC(=O)c1ccc(OC(F)F)cc1)NCCNC(=O)COC(=O)c1ccc(OC(F)F)cc1	none
COc1cccc(C(=O)Nc2cccc(C(=O)NCC(C)C)c2)c1	GRIN3A LBD mod 13
O=c1cc(NS(=O)(=O)c2ccccc2)nc(SCc2ccc(Cl)cc2)[nH]1	GRIN3A LBD mod 20
Cc1ccc(N=Nc2c(N)nn3c(N)c(C#N)c(C)nc23)cc1	GRIN3A LBD mod 26
COC(=O)c1ccc2[nH]c3cccc(/C(=C/c4ccccc4)c4ccccc4)c3c2c1	GRIN3A LBD mod 24
COc1ccc(C(=O)Nc2ccc3ccccc3c2)c(OC)c1	GRIN3A LBD mod 18
CCC1CCc2c(sc(NC(=O)c3ccco3)c2C(N)=O)C1 (configuration not stated)	GRIN3A LBD mod 715.0
O=C(Nc1nnc([C@H]2C[C@H](O)[C@@H](CO)O2)s1)c1cccc(Oc2ccccc2)c1	none (no result: proCasp7 act, proCasp3 act, GRIN3A LBD mod)
CCOc1ccc(NC(=O)c2ccc(NC(=O)c3ccc(NC(N)=O)cc3)cc2)cc1	GRIN3A LBD mod 26.8
O=C(CN1C(=O)COc2ccccc21)N1CCOCC1	none
Cc1ccc(S(=O)(=O)N2CCN(Cc3ccccc3C(F)(F)F)CC2)cc1	GRIN3A LBD mod 20
CCCOC(=O)c1c(-c2ccc(OC)cc2)oc2ccc(-c3ccc(OC)nc3)cc12	GRIN3A LBD mod 15
CCn1c(SCC(=O)N(C)c2c(N)n(Cc3ccccc3)c(=O)[nH]c2=O)nnc1-c1cccs1	none (no result: proCasp7 act, proCasp3 act, GRIN3A LBD mod)
COc1cccc(CN2CCC2(C)C(=O)NCc2cccc(C(F)(F)F)c2)c1OC (configuration not stated)	none (no result: proCasp7 act, proCasp3 act, GRIN3A LBD mod)
O=C(Nc1ccc(C(O)c2ccccc2)cc1)[C@@H]1O[C@H](CO)[C@@H](O)[C@H]1O (some centres not stated)	none (no result: proCasp7 act, proCasp3 act, GRIN3A LBD mod)
CCNC(=O)NC(=O)COC(=O)CCCSc1nc2ccccc2[nH]1	none
CC(C)c1ccc(S(=O)(=O)N2CCN(C(=O)CN3C(=O)c4ccccc4C3=O)CC2)cc1	none
CCC(C)NC(=O)Cn1cnc2sc(C)c(S(=O)(=O)N3CCN(c4ncccn4)CC3)c2c1=O (configuration not stated)	GRIN3A LBD mod 14
Cc1ccc(C(=O)N/N=C\c2ccc(-c3ccc(Cl)c(Cl)c3)o2)cn1	GRIN3A LBD mod 12
Cc1cccc(C(=O)Nc2ccc(C(=O)Nc3ccc(O)cc3)cc2)c1	GRIN3A LBD mod 38
CN1OC[C@@H]2CN(C(=O)CCc3ccccc3)[C@H](c3cccc(Oc4ccccc4)c3)C[C@@H]21	none (no result: proCasp7 act, proCasp3 act)
COc1cccc(NC(=O)CSc2nc3ncc(Br)cc3[nH]2)c1	none
O=C(CCCc1c[nH]c2ccccc12)NCCc1c[nH]c2ccccc12	GRIN3A LBD mod 15
Cn1c(=O)[nH]c(=O)c2c1nc1n2CCN1Cc1ccccc1	none
Nc1nc(SCc2ccccc2)c2ncn(C3CCCCC3)c2n1	none (no result: proCasp7 act, proCasp3 act)
Cc1ccc(S(=O)(=O)C2(C(=O)Nc3ccc(Br)cc3)CC2)cc1	none
COc1ccc2[nH]cc(CCNC(=O)c3ccc([N+](=O)[O-])cc3)c2c1	GRIN3A LBD mod 12
CCN(CC)CC(=O)Nc1c(C)cc(C)cc1C	GRIN3A LBD mod 10 (no result: MPTP inh, proCasp7 act, aDG glyco up, proCasp3 act)
Cc1cccc2sc(N(CCN(C)C)C(=O)c3cc(Cl)sc3Cl)nc12	GRIN3A LBD mod 10.7
CC(=O)Nc1cccc(C(=O)/C=C/c2ccc(/C=C/C(=O)c3cccc(NC(C)=O)c3)cc2)c1	none (no result: MPTP inh, aDG glyco up, GRIN3A LBD mod)
Cc1ccnc(NC(=O)c2ccc([N+](=O)[O-])s2)c1	aDG glyco up 8.4
O=C(CN1c2ccccc2Sc2ccccc21)N/N=C/c1ccc(Cl)cc1Cl	GRIN3A LBD mod 14.8
CCN(CC)C(=O)C1=C(C)N(CCCOC)C(=O)C(CC(=O)NCCN2CCOCC2)C1 (configuration not stated)	none (no result: proCasp7 act, proCasp3 act, GRIN3A LBD mod)
COCCn1cnc2c1c(=O)n(CC(=O)Nc1cc(C)on1)c(=O)n2Cc1ccccc1	GRIN3A LBD mod 11
COc1ccc(NC(=O)C(c2ccc(C)cc2)N(C)C(=O)CC2NC(=O)NC2=O)cc1 (configuration not stated)	GRIN3A LBD mod 12
C=CCCC(=O)N1C[C@H]2CON(C)[C@H]2C[C@H]1c1ccc(N2CCCCC2)cc1	none (no result: proCasp7 act, proCasp3 act, GRIN3A LBD mod)
COc1cc2c(cc1OC)C1(CCCC1)C(N)=C2C#N	GRIN3A LBD mod 11
CCc1ccc(-c2cc(C)no2)cc1S(=O)(=O)NCCN1CCC(C)CC1	GRIN3A LBD mod 14.8
CC(C)(C)c1ccc(OCC(=O)O/N=C(\N)c2ccncc2)cc1	none
COc1ccc(NC(=O)c2ccc(-c3ccc(C(C)=O)cc3)o2)cn1	GRIN3A LBD mod 27
COC(=O)c1c(-c2ccc(OC)cc2)oc2ccc(-c3ccc(OC)nc3)cc12	none
